Here are results for three compounds from PMC6039208 (Clinical and Translational Science, 2018).

Bounds are passed on as bounds.

Data set [1] is described as follows: Population PK model of sorafenib and its N‐oxide metabolite in patients with AML. The class given is in vivo, human.
For data set [2] the following is noted: cited from earlier work.
For data set [3], the system named is ERK. Nature of the data set: Exposure‐response. Type of data set: cell-based, human. Particulars: for Imax,ERK, maximum inhibitory effect on ERK activity: as fraction. Put shortly: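 Ex vivo ERK activity in FLT3‑ITD TF‑1 cells was read by Western blot as percent of each patient's baseline (100%). An inhibitory Emax model versus metabolite‑adjusted concentration was fitted sequentially to the PK model by FOCE‑I, with Imax estimated.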

The test system of data set [4] is FLT3‐ITD. Particulars: cited from earlier work.
Data set [5] addresses T1, FLT3‐ITD (Homo sapiens, UniProt P36888).
T1 sequence (P36888 27-993): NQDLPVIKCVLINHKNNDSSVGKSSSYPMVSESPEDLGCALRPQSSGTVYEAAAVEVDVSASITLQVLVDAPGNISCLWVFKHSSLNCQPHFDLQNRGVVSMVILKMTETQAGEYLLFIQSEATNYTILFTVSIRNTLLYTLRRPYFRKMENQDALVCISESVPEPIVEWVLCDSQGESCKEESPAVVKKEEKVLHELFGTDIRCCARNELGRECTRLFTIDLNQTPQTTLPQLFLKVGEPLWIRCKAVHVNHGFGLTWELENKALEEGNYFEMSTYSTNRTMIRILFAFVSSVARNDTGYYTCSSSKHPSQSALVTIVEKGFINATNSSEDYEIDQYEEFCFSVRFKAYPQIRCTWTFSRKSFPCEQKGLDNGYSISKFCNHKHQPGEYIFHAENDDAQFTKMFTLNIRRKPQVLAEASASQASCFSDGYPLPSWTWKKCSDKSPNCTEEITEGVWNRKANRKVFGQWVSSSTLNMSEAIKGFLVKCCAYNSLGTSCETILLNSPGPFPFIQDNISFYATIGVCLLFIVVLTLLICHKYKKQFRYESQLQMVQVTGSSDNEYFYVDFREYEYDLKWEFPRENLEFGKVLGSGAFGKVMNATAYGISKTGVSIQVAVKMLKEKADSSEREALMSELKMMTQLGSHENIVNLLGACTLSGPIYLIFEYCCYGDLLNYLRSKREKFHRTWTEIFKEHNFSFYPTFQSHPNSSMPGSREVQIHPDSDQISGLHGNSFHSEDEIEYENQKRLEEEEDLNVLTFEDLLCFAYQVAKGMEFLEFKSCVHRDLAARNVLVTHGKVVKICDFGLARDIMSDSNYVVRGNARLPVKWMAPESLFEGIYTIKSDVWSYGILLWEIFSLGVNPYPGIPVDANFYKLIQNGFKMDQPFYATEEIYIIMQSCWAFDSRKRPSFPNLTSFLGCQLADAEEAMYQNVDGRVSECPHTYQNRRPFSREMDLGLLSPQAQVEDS
Nature of the data set: Exposure‐response. The class given is cell-based. Particulars: doses given in this study (400 or 600 mg b.i.d.).

For data set [6] the following is noted: cited from earlier work. The source holds these as a separate data set.
Data set [7] has as its target CYP3A4 (Homo sapiens, UniProt P08684). Type of data set: in vivo. Particulars: patients with AML.
Setting [8] is: FOCE‐I estimate, typical value at 80 kg.

Chain of CYP3A4 (P08684 whole entry): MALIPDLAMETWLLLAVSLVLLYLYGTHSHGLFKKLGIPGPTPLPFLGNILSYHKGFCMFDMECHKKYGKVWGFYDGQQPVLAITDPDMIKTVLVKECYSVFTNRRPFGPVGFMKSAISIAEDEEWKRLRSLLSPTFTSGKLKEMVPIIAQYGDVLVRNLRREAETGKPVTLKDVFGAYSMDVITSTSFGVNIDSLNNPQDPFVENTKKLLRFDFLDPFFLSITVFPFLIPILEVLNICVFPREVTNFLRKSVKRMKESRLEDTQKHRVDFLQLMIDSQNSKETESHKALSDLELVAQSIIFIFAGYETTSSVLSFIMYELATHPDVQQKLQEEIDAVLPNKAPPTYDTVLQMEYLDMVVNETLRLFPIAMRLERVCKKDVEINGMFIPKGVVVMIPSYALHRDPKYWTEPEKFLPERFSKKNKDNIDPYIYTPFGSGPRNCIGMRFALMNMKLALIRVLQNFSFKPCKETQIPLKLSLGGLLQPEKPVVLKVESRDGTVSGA

For orientation: fraction unbound means the share of the substance not bound to proteins or other matrix. For `CNC(=O)c1cc(Oc2ccc(NC(=O)Nc3ccc(Cl)c(C(F)(F)F)c3)cc2)ccn1` [sorafenib], in data set [1] (FOCE‐I estimate), the “K64, release rate constant from gallbladder back to the gastrointestinal track” value is 0.173 h⁻¹; the “TENT, time controller of enterohepatic recirculation (time after dose)” value is 5.48 h; the “fENT, fraction of sorafenib that goes through enterohepatic circulation” value is reported as 50.20%. The “Ka, absorption rate constant” value in data set [1] (FOCE‐I estimate, patients with AML, oral) is 3.75 h⁻¹. Moreover, the clearance in data set [1] (human, plasma, oral, CL, total clearance, median of 1,000 bootstraps) was 237 mL/min. The fraction unbound in data set [1] (human, plasma, oral, fu, %fraction of unbound sorafenib, FOCE‐I estimate) was 0.0181. In addition, in data set [1] (median of 1,000 bootstraps), the “K64, release rate constant from gallbladder back to the gastrointestinal track” value stood at 0.17 h⁻¹; the “Ka, absorption rate constant” value amounted to 3.78 h⁻¹; the “TENT, time controller of enterohepatic recirculation (time after dose)” value is recorded as 5.47 h; the “fENT, fraction of sorafenib that goes through enterohepatic circulation” value amounted to 50.20%. Further, the “concentration dependence of plasma protein binding” value in data set [1] (within the observed concentration range) is reported as “concentration independent”. Moreover, the “dose‐limiting toxicity rate” value in data set [2] (400 mg b.i.d. regimen, 2/9 patients, original clinical trial ref 9) was around 20%. In addition, the “proportion of patients with AML able to adhere to dosing” value in data set [2] (continuous 400 mg b.i.d.) is listed as 18%. In data set [3] (FOCE‐I estimate), the “Imax,ERK, maximum inhibitory effect on ERK activity” value was 0.84. Moreover, the “extent of ERK activity inhibition” value in data set [3] (doses given in this study (400 or 600 mg b.i.d.)) is given as “could not be completely inhibited”. In data set [3] (median of 1,000 bootstraps), the “Imax,ERK, maximum inhibitory effect on ERK activity” value is given as 0.82. Moreover, the “in vitro FLT3‐ITD inhibitory activity compared with midostaurin” value in data set [4] was “fourfold higher”. Also, in data set [5], the “extent of FLT3‐ITD activity inhibition” value is listed as “fully inhibited”. In addition, in data set [6], the “dose above which saturable absorption occurs” value was “over 400 mg” and the “time to steady‐state” value was at most 7 days.

As for `C[C@@H](c1ncncc1F)[C@](O)(Cn1cncn1)c1ccc(F)cc1F` [voriconazole], the “change in sorafenib exposure in the presence of the inhibitor” value in data set [7] is recorded as “no change”.

As to `CNC(=O)c1cc(Oc2ccc(NC(=O)Nc3ccc(Cl)c(C(F)(F)F)c3)cc2)cc[n+]1[O-]` [sorafenib N‐oxide], in data set [1] (setting [8]), the “CLm, clearance of the N‐oxide metabolite” value is given as 116 L/h and the “V7, apparent volume of distribution (compartment A7) of the N‐oxide metabolite” value is recorded as 89.80 L. In data set [1] (median of 1,000 bootstraps), the “CLm, clearance of the N‐oxide metabolite” value amounted to 123 L/h and the “V7, apparent volume of distribution (compartment A7) of the N‐oxide metabolite” value is on record as 94.50 L. For the same compound, the “fold more potent than the parent drug, FLT3‐ITD potency” value in data set [4] (in vitro study, N‐oxide vs sorafenib) is on record as 14.59 fold.
